Data as given in ChEMBL document CHEMBL4251626, “4β-amidotriazole linked podophyllotoxin congeners: DNA topoisomerase-IIα inhibition and potential anticancer agents for prostate cancer” (Eur J Med Chem, 2018).
The source made the active and inactive calls. No cut-off for these calls is given here.

Assays:
[1] = tested on: HeLa; assay: Antiproliferative activity against human HeLa cells after 48 hrs by MTT assay; assay type: functional, cell-based
Procedure, shortened: (§1)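 Cells in DMEM/10% FBS pre-incubated 24 h at 37 °C, then compound-treated 48 h (10 mM DMSO stock diluted in medium). MTT (10 µL of 5 mg/mL) added for 4 h; formazan dissolved in DMSO, absorbance read at 570 nm. IC50 = 50% inhibitory concentration, mean of three individual experiments.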

[2] = tested on: MCF7; assay: Antiproliferative activity against human MCF7 cells after 48 hrs by MTT assay; assay type: functional, cell-based; conditions: MCF7, 48 h; procedure, shortened: as §1
[3] = tested on: DU-145; assay: Antiproliferative activity against human DU145 cells after 48 hrs by MTT assay; assay type: functional, cell-based; conditions: DU-145, 48 h; procedure, shortened: as §1
[4] = tested on: A549; assay: Antiproliferative activity against human A549 cells after 48 hrs by MTT assay; assay type: functional, cell-based; conditions: A549, 48 h; procedure, shortened: as §1
[5] = tested on: HepG2; assay: Antiproliferative activity against human HepG2 cells after 48 hrs by MTT assay; assay type: functional, cell-based; conditions: HepG2, 48 h; procedure, shortened: as §1
[6] = tested on: HT-29; assay: Antiproliferative activity against human HT-29 cells after 48 hrs by MTT assay; assay type: functional, cell-based; conditions: HT-29, 48 h; procedure, shortened: as §1
[7] = tested on: NIH3T3; assay: Antiproliferative activity against mouse NIH/3T3 cells after 48 hrs by MTT assay; assay type: cell-based; conditions: NIH3T3, 48 h; procedure, shortened: as §1
[8] = tested on: DU-145; assay: Cell cycle arrest in human DU145 cells assessed as accumulation at G2/M phase at 0.5 uM after 24 hrs by propidium iodide staining based flow cytometry relative to control; assay type: functional
Procedure, shortened: (§2)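 DU-145 cells (2x10^5/well) serum-starved 24 h to synchronize, then treated in complete medium for 24 h. Harvested and fixed in 70% ethanol at -20 °C for 30 min. RNase A (0.1 mg/mL, 37 °C, 30 min), then propidium iodide (50 µg/mL, 30 min on ice, dark). DNA content measured by flow cytometry.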

[9] = tested on: DU-145; assay: Cell cycle arrest in human DU145 cells assessed as accumulation at G2/M phase at 1 uM after 24 hrs by propidium iodide staining based flow cytometry relative to control; assay type: functional; procedure, shortened: as §2
[10] = target: DNA topoisomerase 2-alpha (Homo sapiens) (UniProt P11388); assay: Inhibition of recombinant human topoisomerase-2 alpha assessed as reduction in decatenation of pHOT1 kDNA at 100 uM after 10 mins by agarose gel electrophoresis method
Chain of DNA topoisomerase 2-alpha (Homo sapiens) (P11388 whole entry): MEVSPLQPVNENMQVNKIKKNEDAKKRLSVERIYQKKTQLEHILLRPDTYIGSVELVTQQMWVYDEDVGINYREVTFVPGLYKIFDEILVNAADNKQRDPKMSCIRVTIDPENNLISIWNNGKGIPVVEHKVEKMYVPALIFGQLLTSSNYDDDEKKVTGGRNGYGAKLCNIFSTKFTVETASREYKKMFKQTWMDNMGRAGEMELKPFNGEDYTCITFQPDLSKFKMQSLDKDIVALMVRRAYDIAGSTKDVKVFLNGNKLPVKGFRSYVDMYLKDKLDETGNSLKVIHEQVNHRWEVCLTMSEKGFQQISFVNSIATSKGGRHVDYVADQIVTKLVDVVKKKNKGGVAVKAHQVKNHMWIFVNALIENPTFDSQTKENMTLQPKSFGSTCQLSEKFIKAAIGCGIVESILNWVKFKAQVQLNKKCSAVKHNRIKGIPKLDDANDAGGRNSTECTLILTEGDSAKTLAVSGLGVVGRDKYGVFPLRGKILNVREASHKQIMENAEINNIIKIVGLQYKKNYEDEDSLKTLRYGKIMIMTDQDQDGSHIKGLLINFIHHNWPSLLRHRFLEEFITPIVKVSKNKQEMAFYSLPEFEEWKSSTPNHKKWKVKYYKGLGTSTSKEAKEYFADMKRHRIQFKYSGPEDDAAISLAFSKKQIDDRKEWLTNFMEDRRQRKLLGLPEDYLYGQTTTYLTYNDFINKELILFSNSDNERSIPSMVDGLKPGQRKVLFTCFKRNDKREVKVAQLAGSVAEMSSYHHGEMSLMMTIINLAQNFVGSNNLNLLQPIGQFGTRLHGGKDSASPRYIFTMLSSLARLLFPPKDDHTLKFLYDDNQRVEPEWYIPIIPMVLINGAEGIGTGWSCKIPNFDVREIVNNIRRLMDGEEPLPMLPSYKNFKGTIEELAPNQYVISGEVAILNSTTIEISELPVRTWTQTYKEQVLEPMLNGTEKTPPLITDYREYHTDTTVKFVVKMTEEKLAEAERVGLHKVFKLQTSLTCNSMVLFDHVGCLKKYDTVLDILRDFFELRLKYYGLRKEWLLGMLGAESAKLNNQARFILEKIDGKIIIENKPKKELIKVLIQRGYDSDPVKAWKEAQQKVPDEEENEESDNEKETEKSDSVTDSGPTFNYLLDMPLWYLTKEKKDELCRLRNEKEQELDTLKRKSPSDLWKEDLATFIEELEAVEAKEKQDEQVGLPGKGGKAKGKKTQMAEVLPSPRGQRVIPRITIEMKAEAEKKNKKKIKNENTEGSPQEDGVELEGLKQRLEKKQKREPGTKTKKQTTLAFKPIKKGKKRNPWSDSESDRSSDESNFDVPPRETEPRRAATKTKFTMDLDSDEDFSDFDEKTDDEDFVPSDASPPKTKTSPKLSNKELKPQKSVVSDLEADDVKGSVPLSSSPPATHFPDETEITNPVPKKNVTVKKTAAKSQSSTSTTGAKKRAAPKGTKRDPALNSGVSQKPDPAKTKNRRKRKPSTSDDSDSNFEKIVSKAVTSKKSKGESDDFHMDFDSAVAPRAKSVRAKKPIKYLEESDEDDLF
Procedure, shortened: (§3)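 Five units human recombinant topo II, 10 min at 37 °C. Stopped with loading-dye stop buffer; products resolved on 1% agarose gel in TAE (catenated, decatenated, linear DNA).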

[11] = tested on: DU-145; assay: Induction of apoptosis in human DU145 cells assessed as cell detachment from substratum at 0.5 to 1 uM after 24 hrs by phase contrast microscopic method; assay type: functional, cell-based
Procedure, shortened: (§4)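 DU-145 cells (2x10^5/well) plated overnight; medium replaced with fresh medium containing compound at indicated concentrations for 24 h. Cell morphology examined and photographed by phase-contrast microscopy.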

[12] = tested on: DU-145; assay: Induction of apoptosis in human DU145 cells assessed as cell shrinkage at 0.5 to 1 uM after 24 hrs by phase contrast microscopic method; assay type: functional, cell-based; procedure, shortened: as §4
[13] = tested on: DU-145; assay: Induction of apoptosis in human DU145 cells assessed as nuclear condensation at 0.5 to 1 uM after 24 hrs by Hoechst staining based fluorescence microscopic method; assay type: functional, cell-based
Procedure, shortened: (§5)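 DU-145 cells (1x10^5/well) incubated overnight, then treated 24 h. After three PBS washes, stained with Hoechst (1 µg/ml) for 20 min at 37 °C and washed. Imaged by fluorescence microscopy; random fields counted for chromatin condensation and nuclear fragmentation.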

[14] = tested on: DU-145; assay: Induction of apoptosis in human DU145 cells assessed as nuclear fragmentation at 0.5 to 1 uM after 24 hrs by Hoechst staining based fluorescence microscopic method; assay type: functional, cell-based; procedure, shortened: as §5
[15] = tested on: DU-145; assay: Induction of mitochondrial membrane potential loss in human DU145 cells […] at 0.5 to 1 uM after 24 hrs by JC1 staining based flow cytometry; assay type: functional, cell-based
Procedure, shortened: (§6)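 Cells (2x10^5/well) treated 24 h, trypsinized and pelleted (400 g, 5 min). Incubated with freshly made JC-1 working solution for 15 min at 37 °C, washed twice in assay buffer. Analysed by flow cytometry as percentage of J-aggregate versus J-monomer cells.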

[16] = tested on: DU-145; assay: Induction of ROS production in human DU145 cells after 24 hrs by DCFDA staining based fluorescence microscopic method; assay type: functional, cell-based
Procedure, shortened: (§7)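 DU-145 cells (2x10^5/well) plated overnight, then treated 24 h at indicated concentrations. Medium replaced with DCFDA (10 µM) for 30 min at room temperature in the dark. After PBS washes, fluorescence was imaged by microscopy and reported as mean fluorescence intensity.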

[17] = tested on: DU-145; assay: Antimigratory activity against human DU145 cells at 0.5 to 1 uM after 24 to 48 hrs by phase contrast microscopic based scratch assay; assay type: functional, cell-based
Procedure, shortened: (§8)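 DU-145 cells seeded at 2x10^5/well and grown to confluence; wound made with a sterile 200 µL tip, debris washed off with PBS. Fresh medium with compound at the indicated concentrations added. Migration followed by phase-contrast microscopy with images at 0, 24 and 48 h.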

[18] = tested on: DU-145; assay: Induction of apoptosis in human DU145 cells assessed as live cells at 0.5 uM after 24 hrs by Annexin V-FITC/propidium iodide staining based flow cytometry (reference value: 96.3%); assay type: functional
[19] = tested on: DU-145; assay: Induction of apoptosis in human DU145 cells assessed as early apoptotic cells at 0.5 uM after 24 hrs by Annexin V-FITC/propidium iodide staining based flow cytometry (reference value: 0.56%); assay type: functional
[20] = tested on: DU-145; assay: Induction of apoptosis in human DU145 cells assessed as late apoptotic cells at 0.5 uM after 24 hrs by Annexin V-FITC/propidium iodide staining based flow cytometry (reference value: 1.49%); assay type: functional
[21] = tested on: DU-145; assay: Induction of apoptosis in human DU145 cells assessed as necrotic cells at 0.5 uM after 24 hrs by Annexin V-FITC/propidium iodide staining based flow cytometry (reference value: 1.65%); assay type: functional
[22] = tested on: DU-145; assay: Induction of apoptosis in human DU145 cells assessed as live cells at 1 uM after 24 hrs by Annexin V-FITC/propidium iodide staining based flow cytometry (reference value: 96.3%); assay type: functional
[23] = tested on: DU-145; assay: Induction of apoptosis in human DU145 cells assessed as early apoptotic cells at 1 uM after 24 hrs by Annexin V-FITC/propidium iodide staining based flow cytometry (reference value: 0.56%); assay type: functional
[24] = tested on: DU-145; assay: Induction of apoptosis in human DU145 cells assessed as late apoptotic cells at 1 uM after 24 hrs by Annexin V-FITC/propidium iodide staining based flow cytometry (reference value: 1.49%); assay type: functional
[25] = tested on: DU-145; assay: Induction of apoptosis in human DU145 cells assessed as necrotic cells at 1 uM after 24 hrs by Annexin V-FITC/propidium iodide staining based flow cytometry (reference value: 1.65%); assay type: functional
[26] = tested on: DU-145; assay: Induction of apoptosis in human DU145 cells after 24 hrs by Annexin V-FITC/propidium iodide staining based flow cytometry; assay type: functional, cell-based
[27] = tested on: DU-145; assay: Cell cycle arrest in human DU145 cells assessed as accumulation at G2/M phase at 2 uM after 24 hrs by propidium iodide staining based flow cytometry relative to control; assay type: functional; procedure, shortened: as §2
[28] = target: DNA topoisomerase 2-alpha (Homo sapiens) (UniProt P11388); assay: Poison activity at recombinant human topoisomerase-2 alpha assessed as linear DNA formation using pHOT1 kDNA as substrate at 100 uM after 10 mins by agarose gel electrophoresis method; procedure, shortened: as §3
[29] = tested on: DU-145; assay: Induction of apoptosis in human DU145 cells assessed as morphological changes at 2 uM after 24 hrs by phase contrast microscopic method; assay type: functional, cell-based; procedure, shortened: as §4
[30] = tested on: DU-145; assay: Induction of apoptosis in human DU145 cells assessed as nuclear condensation at 2 uM after 24 hrs by Hoechst staining based fluorescence microscopic method; assay type: functional, cell-based; procedure, shortened: as §5
[31] = tested on: DU-145; assay: Induction of apoptosis in human DU145 cells assessed as nuclear fragmentation at 2 uM after 24 hrs by Hoechst staining based fluorescence microscopic method; assay type: functional, cell-based; procedure, shortened: as §5
[32] = tested on: DU-145; assay: Induction of mitochondrial membrane potential loss in human DU145 cells […] at 2 uM after 24 hrs by JC1 staining based flow cytometry; assay type: functional, cell-based; procedure, shortened: as §6
[33] = tested on: DU-145; assay: Induction of ROS production in human DU145 cells at 2 uM after 24 hrs by DCFDA staining based fluorescence microscopic method; assay type: functional, cell-based; procedure, shortened: as §7
[34] = tested on: DU-145; assay: Antimigratory activity against human DU145 cells at 2 uM after 24 to 48 hrs by phase contrast microscopic based scratch assay; assay type: functional, cell-based; procedure, shortened: as §8
[35] = tested on: DU-145; assay: Induction of apoptosis in human DU145 cells assessed as live cells at 2 uM after 24 hrs by Annexin V-FITC/propidium iodide staining based flow cytometry (reference value: 96.3%); assay type: functional
[36] = tested on: DU-145; assay: Induction of apoptosis in human DU145 cells assessed as early apoptotic cells at 2 uM after 24 hrs by Annexin V-FITC/propidium iodide staining based flow cytometry (reference value: 0.56%); assay type: functional
[37] = tested on: DU-145; assay: Induction of apoptosis in human DU145 cells assessed as late apoptotic cells at 2 uM after 24 hrs by Annexin V-FITC/propidium iodide staining based flow cytometry (reference value: 1.49%); assay type: functional
[38] = tested on: DU-145; assay: Induction of apoptosis in human DU145 cells assessed as necrotic cells at 2 uM after 24 hrs by Annexin V-FITC/propidium iodide staining based flow cytometry (reference value: 1.65%); assay type: functional
[39] = tested on: DU-145; assay: Induction of ROS production in human DU145 cells at 0.5 to 1 uM after 24 hrs by DCFDA staining based fluorescence microscopic method; assay type: functional, cell-based; procedure, shortened: as §7

COc1cc([C@@H]2c3cc4c(cc3C(NC(=O)c3cn(-c5ccc(C(F)(F)F)cc5)nn3)[C@H]3COC(=O)[C@H]23)OCO4)cc(OC)c1OC (single isomer, unassigned)
IC50 [1]: 1210 nM
IC50 [2]: 1350 nM
IC50 [3]: 890 nM
IC50 [4]: 1960 nM
IC50 [5]: 1210 nM
IC50 [6]: 4400 nM
IC50 [7]: 83800 nM
Activity [8]: 52.42%
Activity [9]: 56.16%
inhibition [10]: Active
Activity [11]: Active
Activity [12]: Active
Activity [13]: Active
Activity [14]: Active
Activity [15]: Active
Activity [16]: Dose-dependent effect
Activity [17]: Active
Activity [18]: 89.65%
Activity [19]: 7.01%
Activity [20]: 2.6%
Activity [21]: 0.74%
Activity [22]: 79.84%
Activity [23]: 17.65%
Activity [24]: 2.46%
Activity [25]: 0.05%
Activity [26]: Dose-dependent effect

COc1cc([C@@H]2c3cc4c(cc3[C@@H](O[C@@H]3O[C@@H]5CO[C@@H](C)O[C@H]5[C@H](O)[C@H]3O)[C@H]3COC(=O)[C@H]23)OCO4)cc(OC)c1O [ETOPOSIDE]
IC50 [1]: 2710 nM
IC50 [2]: 1620 nM
IC50 [3]: 2350 nM
IC50 [4]: 1970 nM
IC50 [5]: 2840 nM
IC50 [6]: 1870 nM
Activity [27]: 71.53%
Activity [28]: Active
Activity [29]: Active
Activity [30]: Active
Activity [31]: Active
Activity [32]: Active
Activity [33]: Active
Activity [34]: Active
Activity [35]: 91.09%
Activity [36]: 4.52%
Activity [37]: 3.86%
Activity [38]: 0.53%

COc1cc([C@@H]2c3cc4c(cc3C(NC(=O)c3cn(-c5ccc(Cl)cc5)nn3)[C@H]3COC(=O)[C@H]23)OCO4)cc(OC)c1OC (single isomer, unassigned)
IC50 [1]: 780 nM
IC50 [2]: 970 nM
IC50 [3]: 700 nM
IC50 [4]: 1200 nM
IC50 [5]: 780 nM
IC50 [6]: 4110 nM
IC50 [7]: 89000 nM
Activity [8]: 31.94%
Activity [9]: 35.61%
Activity [28]: Active
Activity [11]: Active
Activity [12]: Active
Activity [13]: Active
Activity [14]: Active
Activity [15]: inactive
Activity [39]: Active
Activity [17]: inactive
Activity [18]: 93.72%
Activity [19]: 3.94%
Activity [20]: 1.93%
Activity [21]: 0.41%
Activity [22]: 93.69%
Activity [23]: 4.35%
Activity [24]: 1.8%
Activity [25]: 0.16%

COc1ccc(-n2cc(C(=O)NC3c4cc5c(cc4[C@@H](c4cc(OC)c(OC)c(OC)c4)[C@H]4C(=O)OC[C@H]34)OCO5)nn2)cc1 (single isomer, unassigned)
IC50 [1]: 6490 nM
IC50 [2]: 1110 nM
IC50 [3]: 990 nM
IC50 [4]: 1610 nM
IC50 [5]: 2790 nM
IC50 [6]: 11400 nM
IC50 [7]: 62900 nM
Activity [8]: 56.71%
Activity [9]: 64.3%
Activity [28]: Active
Activity [11]: Active
Activity [12]: Active
Activity [13]: Active
Activity [14]: Active
Activity [15]: Active
Activity [16]: Dose-dependent effect
Activity [17]: Active
Activity [18]: 91.01%
Activity [19]: 6.76%
Activity [20]: 1.83%
Activity [21]: 0.4%
Activity [22]: 88.89%
Activity [23]: 7%
Activity [24]: 3.12%
Activity [25]: 0.99%
Activity [26]: Dose-dependent effect
